IC50 data for eight compounds are collected here from ChEMBL document CHEMBL3399923, “Design and synthesis of new bioisosteres of spirooxindoles (MI-63/219) as anti-breast cancer agents” (Bioorg Med Chem, 2015).

SMILES strings stand for the structures.

One experiment concerns HEK293. Kind of experiment: Cytotoxicity against human HEK293 cells after 48 hrs by MTT assay. As to conditions: HEK293, 48 h. Type of experiment: cell-based. In a few lines: (§1)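 MTT viability screen for cytotoxicity across the breast cancer and normal kidney epithelial lines; IC50 reported in µM.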
For another experiment, the system named is MDA-MB-231. Kind of experiment: Cytotoxicity against human MDA-MB-231 cells after 48 hrs by MTT assay. As to conditions: MDA-MB-231, 48 h. Type of experiment: functional, cell-based. The essentials:
as §1
(In general: Formazan colour is commonly taken as a measure of viable cells.)

Another experiment relates to Vero. Kind of experiment: Cytotoxicity against African green monkey Vero cells after 48 hrs by MTT assay. Type of experiment: cell-based. The note with it: Chlorocebus sabaeus. In a few lines: as §1
The subject of the next experiment is MCF7. As to the kind of experiment: Cytotoxicity against human MCF7 cells after 48 hrs by MTT assay. Type of experiment: functional, cell-based. As to conditions: MCF7, 48 h. In a few lines:
as §1

On to `COc1ccc([C@H]2C(C(=O)c3ccccc3)C3(N[C@@H]2c2ccccc2)C(=O)Nc2ccccc23)cc1` (stereo partly specified), for which the IC50 was more than 50 µM with HEK293, 30.5 µM in the experiment with MDA-MB-231, 43.5 µM in the experiment with Vero and 20.6 µM with MCF7.
The corresponding values for `O=C(c1ccc(OCCN2CCOCC2)cc1)C1[C@H](c2ccccc2)[C@@H](c2ccccc2)NC12C(=O)Nc1ccc(Cl)cc12` (stereo partly specified) are 25.4 µM, 19.2 µM, 30.8 µM and 18 µM.
In the same order, the values of `CN(C)CCCOc1ccc(C(=O)C2[C@H](c3ccccc3)[C@@H](c3ccccc3)NC23C(=O)Nc2ccccc23)cc1` (stereo partly specified) are more than 50 µM, 9.2 µM, more than 50 µM and 9.6 µM.
The corresponding values for `CCN(CC)CCOc1ccc(C(=O)C2[C@H](c3ccccc3)[C@@H](c3ccccc3)NC23C(=O)Nc2ccccc23)cc1` (stereo partly specified) are 23.2 µM, 14.5 µM, 20.6 µM and 13.4 µM.
Take `O=C(c1ccc(OCCN2CCCCC2)cc1)C1[C@H](c2ccccc2)[C@@H](c2ccccc2)NC12C(=O)Nc1ccccc12` (stereo partly specified): the IC50 with HEK293 amounted to 30.8 µM; in the experiment on MDA-MB-231 it was 28.2 µM; with Vero, 32.4 µM; in the experiment on MCF7 it was 13.9 µM.
`O=C(c1ccc(OCCN2CCCC2)cc1)C1[C@H](c2ccccc2)[C@@H](c2ccccc2)NC12C(=O)Nc1ccccc12` (stereo partly specified): the IC50 with HEK293 amounted to 25.3 µM; with MDA-MB-231 it was 16.8 µM; with Vero, 19.4 µM; in the experiment on MCF7 it was 23 µM.
The corresponding values for `CN(C)CCOc1ccc(C(=O)C2[C@H](c3ccccc3)[C@@H](c3ccccc3)NC23C(=O)Nc2ccc([N+](=O)[O-])cc23)cc1` (stereo partly specified) are 24.2 µM, 17.8 µM, 28.8 µM and 17.2 µM.
Turning to `CC/C(=C(\c1ccc(O)cc1)c1ccc(OCCN(C)C)cc1)c1ccccc1`, the IC50 in the experiment with HEK293 is more than 50 µM; in the experiment on Vero, more than 50 µM; with MCF7 it was 13.6 µM.

What is called IC50 is the concentration that inhibits the measured activity by half.
